The full list was thinned out, with hits kept by preference.
CHOP UPR activ: apoptotic UPR (CHOP) activation; CHO-CHOP luciferase reporter, luminescence; percent of tunicamycin response over DMSO baseline; activation, % at 10 µM; hit rate 0.34% among 330,000;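 active = at 10 µM dose, activation of 40% or more, normalized to positive control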;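 also: 100% = tunicamycin at 10 µg/mL and 0% = DMSO alone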
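Assay system: CHO-CHOP cells, stable luciferase reporter of PERK-eIF2a-CHOP signalling / Buffer or medium: F12 plus 10% serum / Compound dosing: one dose, 10 µM in 0.5% DMSO / Times: 6 h compound treatment, 37 °C / Technique: luciferase luminescence / Read-out: % reporter activation, DMSO baseline versus tunicamycin full activation / Benchmarks: tunicamycin and DMSO controls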
CHOP inh: inhibitors of CHOP induction in ER stress response; CHO-K1 CHOP-promoter luciferase, tunicamycin-induced, 15-18 h; inhibition, % at 10 µM; hit rate 3.8% among 220,000; AID 2732;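 active = compounds that reduced the stress-induced luciferase reporter signal by more than about 70% of percent inhibition, limit read from the data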;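 also: 0% = tunicamycin plus vehicle and 100% = wells without tunicamycin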
FXN GAA850 act: activators of GAA850 frataxin (FXN) promoter; activation, % at 6 µM; HEK293 lucGAA850 FXN promoter luciferase reporter, 24 h; percent of 10 µM SAHA response; AID 540364; hit rate 0.56% among 360,000;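 active = activation above the average of all compounds screened plus 3 SD, cutoff fixed separately per campaign, cut at about 7.5% in these data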;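 also: 0% = DMSO wells and 100% = 10 µM SAHA wells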
XBP1 UPR activ: activators of adaptive arm of unfolded protein response (XBP1). CHO-XBP1 luciferase reporter, IRE1-XBP1 UPR activation, luminescence; percent of tunicamycin response, DMSO as zero. activation, % at 20 µM. hit rate 0.33% among 330,000. AID 463104;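 active = versus positive control, 20 µM dose yields 30% or more activation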;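 also: 100% = tunicamycin at 10 µg/mL and 0% = DMSO only wells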
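Signal: luciferase luminescence; Assay system: CHO-XBP1 luciferase reporter cells; Amount: one thousand reporter cells per well; Dosing: 20 µM single concentration, DMSO 1%; Benchmarks: high control tunicamycin 10 µg/mL final, low control DMSO vehicle only; Schedule: 6 h compound exposure at 37 °C, 5% CO2; Evaluation: percent activation relative to tunicamycin reference.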
* hit, by the source's call.

Results for c1ccc(Cn2ncc3c(N4CCN(c5ccccc5)CC4)ncnc32)cc1 ?
FXN GAA850 act: 1

Results for CC1(C)CC(Cc2ccc(Cl)nc2)N(C(=O)OC(C)(C)C)C1 (centres undefined) ?
FXN GAA850 act: -3

Results for O=C(NCc1cccnc1)c1ccc(COc2ccc(Cl)cc2)cc1 ?
CHOP UPR activ: 9; CHOP inh: 71*; FXN GAA850 act: -1; XBP1 UPR activ: 4

What do the screens show for `OC(CNCc1ccc(F)cc1)(c1ccc(F)cc1)c1ccc(F)cc1`?
CHOP UPR activ: -1; CHOP inh: 72*; FXN GAA850 act: -1; XBP1 UPR activ: -1

What do the screens show for `O=C(Nc1ccccc1)c1ccccc1Oc1ccc(C(F)(F)F)cc1[N+](=O)[O-]`?
CHOP UPR activ: -1; CHOP inh: 71*; FXN GAA850 act: 3; XBP1 UPR activ: 1

Results for CC1(C)CC2CC(C)(CN2C(=O)c2cc(-c3ccccc3O)on2)C1 (centres undefined) ?
CHOP UPR activ: 3; CHOP inh: 76*; FXN GAA850 act: 0; XBP1 UPR activ: 1

What do the screens show for `O=C(c1cccc(F)c1)N1CCN(c2cc(N3CCCCC3)c(F)cc2[N+](=O)[O-])CC1`?
CHOP UPR activ: 1; CHOP inh: 73*; FXN GAA850 act: -1; XBP1 UPR activ: -2

What do the screens show for `O=C(c1ccc(Cl)c(Cl)c1)N(Cc1ccco1)c1ccc(O)cc1`?
CHOP UPR activ: -1; CHOP inh: 87*; FXN GAA850 act: -1; XBP1 UPR activ: -2

How did O=S(=O)(NCc1ccccc1)c1ccc(S(=O)(=O)N2CCCCC2)cc1 do in these assays?
CHOP UPR activ: 1; CHOP inh: 72*; FXN GAA850 act: 0; XBP1 UPR activ: -1

What do the screens show for `Cc1ccc(-n2nnnc2C(Cl)c2nnnn2-c2ccc(C)cc2)cc1`?
CHOP inh: 91*; FXN GAA850 act: 4

How did Nc1nc2ccccc2n1S(=O)(=O)c1ccccc1 do in these assays?
FXN GAA850 act: 2

Results for C=CCN1C(=O)/C(=C\c2ccc(Cl)cc2)N=C1SCC(=O)NCCC ?
CHOP UPR activ: -2; CHOP inh: 76*; FXN GAA850 act: 0; XBP1 UPR activ: 2

What do the screens show for `Cc1cc(N)ccc1NC(=O)c1ccccc1`?
CHOP UPR activ: 1; CHOP inh: -8; FXN GAA850 act: 0; XBP1 UPR activ: -1

Results for CCOc1ccc(NC(=O)C(CC(=O)O)Cc2ccccc2)cc1 (centres undefined) ?
CHOP UPR activ: 1; CHOP inh: 23; FXN GAA850 act: 1; XBP1 UPR activ: 0

What do the screens show for `CCc1nc2ccc(C(=O)NC3CCN(Cc4ccccc4)CC3)cn2c1N(C)Cc1ccc(N(C)C)cc1`?
FXN GAA850 act: 1

What do the screens show for `Cc1cc(/C=N/Nc2nc(N)ncc2[N+](=O)[O-])c(C)n1-c1ccccc1F`?
CHOP UPR activ: -10; CHOP inh: 80*; XBP1 UPR activ: -8

What do the screens show for `OCCNc1ncnc2c1ncn2[C@H]1CN(Cc2ccc3c(c2)OCO3)C[C@@H](CO)O1`?
FXN GAA850 act: -1

How did Cc1ccc(S(=O)(=O)NC(=O)C2(C)CCN2C(=O)C2(c3ccc(Cl)cc3)CCC2)nc1 (centres undefined) do in these assays?
FXN GAA850 act: 1

Results for Cc1ccc2c(c1)c(C)c(C)n2CC(O)Cn1nnc2ccccc21 (centres undefined) ?
CHOP UPR activ: 6; CHOP inh: 84*; FXN GAA850 act: 2; XBP1 UPR activ: 1

What do the screens show for `CCN(CC(=O)Nc1ccc2c(c1)CCC2)Cc1nc2ccccc2c(=O)[nH]1`?
CHOP UPR activ: -2; CHOP inh: 71*; FXN GAA850 act: 0; XBP1 UPR activ: 3

Results for O=C(N/C(=C/c1cccc(Br)c1)c1nc(=S)[nH][nH]1)c1ccccc1 ?
CHOP UPR activ: 4; CHOP inh: 35; FXN GAA850 act: 1; XBP1 UPR activ: 5

How did COc1ccc(CNS(=O)(=O)c2ccc(OC)cc2)cc1 do in these assays?
CHOP UPR activ: -5; CHOP inh: 12; FXN GAA850 act: 1; XBP1 UPR activ: -3

What do the screens show for `O=C(NCc1cccnc1)c1cc(C2CCCN(S(=O)(=O)c3cccc4cccnc34)C2)on1` (centres undefined)?
FXN GAA850 act: 1

Results for O=C(C[C@H]1C(=O)N(C2CCCCC2)C[C@@H]1c1ccccc1)Nc1ccc(Br)cc1 ?
FXN GAA850 act: 0
